Assay results reported in ChEMBL document CHEMBL3526002, “Tissue distribution and identification of radioactivity components at elimination phase after oral administration of [¹⁴C]CS-1036, an α-amylase inhibitor, to rats” (Drug Metab Dispos, 2013).

How the values were obtained:
Design in all cases: dose 5 mg/kg, dosed compound name [14C]CS-1036, route oral
Settings in all cases: in vivo
[1] = system: Small intestine; assay: Drug uptake in albino F344/DuCrlCrlj rat small intestine assessed as ng equivalent of CS-1036 at 5 mg/kg, po after 24 hrs by liquid scintillation counting; assay type: ADME, organism-based
[2] = system: Large intestine; assay: Drug uptake in albino F344/DuCrlCrlj rat large intestine at 5 mg/kg, po after 336 hrs by liquid scintillation counting; assay type: ADME, organism-based
[3] = system: Harderian gland; assay: Drug uptake in albino F344/DuCrlCrlj rat harderian gland assessed as ng equivalent of CS-1036 at 5 mg/kg, po after 1 hr by liquid scintillation counting; assay type: ADME, organism-based
[4] = Drug uptake in albino F344/DuCrlCrlj rat thyroid gland assessed as ng equivalent of CS-1036 at 5 mg/kg, po after 1 hr by liquid scintillation counting; assay type: ADME, organism-based
[5] = system: Lung; assay: Drug uptake in albino F344/DuCrlCrlj rat lung assessed as ng equivalent of CS-1036 at 5 mg/kg, po after 1 hr by liquid scintillation counting; assay type: ADME, organism-based
[6] = system: Blood; assay: Drug uptake in albino F344/DuCrlCrlj rat blood assessed as ng equivalent of CS-1036 at 5 mg/kg, po after 4 hrs by liquid scintillation counting; assay type: ADME, organism-based
Procedure, shortened: (§1)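 Male F344/DuCrlCrlj rats (159–167 g; n = 3 per time point) received a single oral dose of [14C]CS-1036 at 5 mg/kg. Blood was taken from the abdominal aorta at 1, 4, 8, 24, 72, 168 and 336 h. Radioactivity was counted by LSC with external-standard efficiency correction. Results were converted to ng equivalent of CS-1036/ml using specific activity and sample volume, and reported as mean + S.D.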

[7] = system: Cerebellum; assay: Drug uptake in albino F344/DuCrlCrlj rat cerebellum assessed as ng equivalent of CS-1036 at 5 mg/kg, po after 72 hrs by liquid scintillation counting; assay type: ADME, organism-based
[8] = system: Lung; assay: Drug uptake in albino F344/DuCrlCrlj rat lung assessed as ng equivalent of CS-1036 at 5 mg/kg, po after 72 hrs by liquid scintillation counting; assay type: ADME, organism-based
[9] = system: Kidney; assay: Drug uptake in albino F344/DuCrlCrlj rat kidney assessed as ng equivalent of CS-1036 at 5 mg/kg, po after 4 hrs by liquid scintillation counting; assay type: ADME, organism-based
[10] = system: Pancreas; assay: Drug uptake in albino F344/DuCrlCrlj rat pancreas assessed as ng equivalent of CS-1036 at 5 mg/kg, po after 72 hrs by liquid scintillation counting; assay type: ADME, organism-based
[11] = Drug uptake in albino F344/DuCrlCrlj rat urinary bladder assessed as ng equivalent of CS-1036 at 5 mg/kg, po after 336 hrs by liquid scintillation counting; assay type: ADME, organism-based
[12] = Drug uptake in albino F344/DuCrlCrlj rat mandibular gland at 5 mg/kg, po after 24 hrs by liquid scintillation counting; assay type: ADME, organism-based
[13] = system: Thymus; assay: Drug uptake in albino F344/DuCrlCrlj rat thymus at 5 mg/kg, po after 24 hrs by liquid scintillation counting; assay type: ADME, organism-based
[14] = Drug uptake in albino F344/DuCrlCrlj rat brown fat at 5 mg/kg, po after 24 hrs by liquid scintillation counting; assay type: ADME, organism-based, Brown adipose tissue
[15] = system: Cerebellum; assay: Drug uptake in albino F344/DuCrlCrlj rat cerebellum assessed as ng equivalent of CS-1036 at 5 mg/kg, po after 168 hrs by liquid scintillation counting; assay type: ADME, organism-based
[16] = Drug uptake in albino F344/DuCrlCrlj rat thyroid gland assessed as ng equivalent of CS-1036 at 5 mg/kg, po after 168 hrs by liquid scintillation counting; assay type: ADME, organism-based
[17] = system: Heart; assay: Drug uptake in albino F344/DuCrlCrlj rat heart assessed as ng equivalent of CS-1036 at 5 mg/kg, po after 168 hrs by liquid scintillation counting; assay type: ADME, organism-based
[18] = Drug uptake in albino F344/DuCrlCrlj rat fat assessed as ng equivalent of CS-1036 at 5 mg/kg, po after 168 hrs by liquid scintillation counting; assay type: ADME, organism-based, Adipose tissue
Procedure, shortened: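 Male F344/DuCrlCrlj rats (bought at 7 weeks, acclimatized 5–6 days; 159–167 g; n = 3 per time point) received a single oral dose of [14C]CS-1036 at 5 mg/kg. White adipose tissue was collected after abdominal aortic bleeding at 1, 4, 8, 24, 72, 168 or 336 h. Samples were counted by LSC with external-standard efficiency correction. Results were converted to ng equivalents per g from specific activity and sample weight.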

[19] = Drug uptake in albino F344/DuCrlCrlj rat trachea assessed as ng equivalent of CS-1036 at 5 mg/kg, po after 8 hrs by liquid scintillation counting; assay type: ADME, organism-based
[20] = system: Aorta; assay: Drug uptake in albino F344/DuCrlCrlj rat aorta assessed as ng equivalent of CS-1036 at 5 mg/kg, po after 8 hrs by liquid scintillation counting; assay type: ADME, organism-based
[21] = system: Cerebellum; assay: Drug uptake in albino F344/DuCrlCrlj rat cerebellum assessed as ng equivalent of CS-1036 at 5 mg/kg, po after 336 hrs by liquid scintillation counting; assay type: ADME, organism-based
[22] = system: Lung; assay: Drug uptake in albino F344/DuCrlCrlj rat lung assessed as ng equivalent of CS-1036 at 5 mg/kg, po after 336 hrs by liquid scintillation counting; assay type: ADME, organism-based
[23] = system: Adrenal gland; assay: Drug uptake in albino F344/DuCrlCrlj rat adrenal gland assessed as ng equivalent of CS-1036 at 5 mg/kg, po after 336 hrs by liquid scintillation counting; assay type: ADME, organism-based
[24] = system: Heart; assay: Drug uptake in albino F344/DuCrlCrlj rat heart at 5 mg/kg, po after 1 hr by liquid scintillation counting; assay type: ADME, organism-based
[25] = system: Spleen; assay: Drug uptake in albino F344/DuCrlCrlj rat spleen at 5 mg/kg, po after 1 hr by liquid scintillation counting; assay type: ADME, organism-based
[26] = system: Stomach; assay: Drug uptake in albino F344/DuCrlCrlj rat stomach assessed as ng equivalent of CS-1036 at 5 mg/kg, po after 8 hrs by liquid scintillation counting; assay type: ADME, organism-based
[27] = system: Large intestine; assay: Drug uptake in albino F344/DuCrlCrlj rat large intestine assessed as ng equivalent of CS-1036 at 5 mg/kg, po after 8 hrs by liquid scintillation counting; assay type: ADME, organism-based
[28] = system: Plasma; assay: Drug uptake in albino F344/DuCrlCrlj rat plasma assessed as ng equivalent of CS-1036 at 5 mg/kg, po after 24 hrs by liquid scintillation counting; assay type: ADME, organism-based
[29] = system: Blood; assay: Drug uptake in albino F344/DuCrlCrlj rat blood at 5 mg/kg, po after 168 hrs by liquid scintillation counting; assay type: ADME, organism-based; procedure, shortened: as §1
[30] = system: Thymus; assay: Drug uptake in albino F344/DuCrlCrlj rat thymus at 5 mg/kg, po after 168 hrs by liquid scintillation counting; assay type: ADME, organism-based
[31] = system: Lung; assay: Drug uptake in albino F344/DuCrlCrlj rat lung at 5 mg/kg, po after 168 hrs by liquid scintillation counting; assay type: ADME, organism-based
[32] = Drug uptake in albino F344/DuCrlCrlj rat epididymis at 5 mg/kg, po after 168 hrs by liquid scintillation counting; assay type: ADME, organism-based
[33] = system: Blood; assay: Drug uptake in albino F344/DuCrlCrlj rat blood at 5 mg/kg, po after 336 hrs by liquid scintillation counting; assay type: ADME, organism-based; procedure, shortened: as §1
[34] = system: Spleen; assay: Drug uptake in albino F344/DuCrlCrlj rat spleen at 5 mg/kg, po after 336 hrs by liquid scintillation counting; assay type: ADME, organism-based

## C[C@H]1O[C@@H](O[C@H]2[C@H](O)[C@@H](O)[C@@H](O[14C@H]3[14C@H](O)[14CH2]N[14C@@H]3[14CH2]O)O[C@@H]2CO)[C@H](O)[C@@H](O)[C@@H]1O
[1]
  Radiolabel recovery: 7.5 ngequiv/g
[2]
  Radiolabel recovery: 9.86 ngequiv/g
[3]
  Radiolabel recovery: 4.3 ngequiv/g
[4]
  Radiolabel recovery: 7.2 ngequiv/g
[5]
  Radiolabel recovery: 3 ngequiv/g
[6]
  Radiolabel recovery: 16.3 ngequiv/ml
[7]
  Radiolabel recovery: 6.4 ngequiv/g
[8]
  Radiolabel recovery: 5.1 ngequiv/g
[9]
  Radiolabel recovery: 173 ngequiv/g
[10]
  Radiolabel recovery: 82 ngequiv/g
[11]
  Radiolabel recovery: 5.5 ngequiv/g
[12]
  Radiolabel recovery: 118 ngequiv/g
[13]
  Radiolabel recovery: 53.3 ngequiv/g
[14]
  Radiolabel recovery: 200 ngequiv/g
[15]
  Radiolabel recovery: 3.37 ngequiv/g
[16]
  Radiolabel recovery: 29.9 ngequiv/g
[17]
  Radiolabel recovery: 5.9 ngequiv/g
[18]
  Radiolabel recovery: 64 ngequiv/g
[19]
  Radiolabel recovery: 17.8 ngequiv/g
[20]
  Radiolabel recovery: 42.1 ngequiv/g
[21]
  Radiolabel recovery: 3.05 ngequiv/g
[22]
  Radiolabel recovery: 3.93 ngequiv/g
[23]
  Radiolabel recovery: 8.2 ngequiv/g
[24]
  Radiolabel recovery: 27.9 ngequiv/g
[25]
  Radiolabel recovery: 65.6 ngequiv/g
[26]
  Radiolabel recovery: 59 ngequiv/g
[27]
  Radiolabel recovery: 8000 ngequiv/g
[28]
  Radiolabel recovery: 6.1 ngequiv/ml
[29]
  Radiolabel recovery: 8.55 ngequiv/ml
[30]
  Radiolabel recovery: 12 ngequiv/g
[31]
  Radiolabel recovery: 17.2 ngequiv/g
[32]
  Radiolabel recovery: 18.5 ngequiv/g
[33]
  Radiolabel recovery: 5.27 ngequiv/ml
[34]
  Radiolabel recovery: 7.81 ngequiv/g
